Measured values taken from ChEMBL document CHEMBL4373711, “Development of 3,5-Dinitrophenyl-Containing 1,2,4-Triazoles and Their Trifluoromethyl Analogues as Highly Efficient Antitubercular Agents Inhibiting Decaprenylphosphoryl-β-d-ribofuranose 2'-Oxidase” (J Med Chem, 2019).

How the values were obtained:
[1] = Genotoxicity in Salmonella typhimurium TA100 at 30 uM in presence of rat liver S9 fraction by Ames test; type: toxicity, subcellular; settings: salmonella enterica subsp. enterica serovar typhimurium, s9, 30 µM
Method in brief: (§1)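 Microplate fluctuation Ames reverse-mutation test following kit instructions; TA98 detects frameshift and TA100 base-exchange mutations. Compound at 30 µM final with Aroclor-1254-induced rat liver S9 plus cofactors.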

[2] = Genotoxicity in Salmonella typhimurium TA98 at 30 uM in presence of rat liver S9 fraction by Ames test; type: toxicity, subcellular; settings: salmonella enterica subsp. enterica serovar typhimurium, s9, 30 µM; method in brief: as §1
[3] = Selectivity index, ratio of IC50 for human HepG2 cells to MIC>99 for antimycobacterial activity against Mycobacterium tuberculosis H37Rv CNCTC My 331/88 after 14 days; type: toxicity; settings: read-out: Selectivity Index
Method in brief: (§2)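 SI from HepG2 IC50 and M. tuberculosis MIC. HepG2 cells: DMEM + 10% FBS + 1 mM pyruvate, 10,000/well, 48 h treatment, 0.1% DMSO and 10% SDS controls, MTS absorbance at 490 nm.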

[4] = Selectivity index, ratio of IC50 for human HepG2 cells to MIC>99 for antimycobacterial activity against Mycobacterium tuberculosis H37Rv CNCTC My 331/88 after 21 days; type: toxicity; settings: read-out: Selectivity Index; method in brief: as §2
[5] = Selectivity index, ratio of IC50 for human HepG2 cells to MIC>99 for antimycobacterial activity against Mycobacterium avium CNCTC My 330/88 after 14 days; type: toxicity; settings: read-out: Selectivity Index
[6] = Selectivity index, ratio of IC50 for human HepG2 cells to MIC>99 for antimycobacterial activity against Mycobacterium avium CNCTC My 330/88 after 21 days; type: toxicity; settings: read-out: Selectivity Index
[7] = Selectivity index, ratio of IC50 for human HepG2 cells to MIC>99 for antimycobacterial activity against Mycobacterium kansasii CNCTC My 235/80 after 7 days; type: toxicity; settings: read-out: Selectivity Index
[8] = Selectivity index, ratio of IC50 for human HepG2 cells to MIC>99 for antimycobacterial activity against Mycobacterium kansasii CNCTC My 235/80 after 14 days; type: toxicity; settings: read-out: Selectivity Index
[9] = Selectivity index, ratio of IC50 for human HepG2 cells to MIC>99 for antimycobacterial activity against Mycobacterium kansasii CNCTC My 235/80 after 21 days; type: toxicity; settings: read-out: Selectivity Index
[10] = Selectivity index, ratio of IC50 for human HepG2 cells to MIC>99 for antimycobacterial activity against Mycobacterium kansasii 6509/96 after 7 days; type: toxicity; settings: read-out: Selectivity Index
[11] = Selectivity index, ratio of IC50 for human HepG2 cells to MIC>99 for antimycobacterial activity against Mycobacterium kansasii 6509/96 after 14 days; type: toxicity; settings: read-out: Selectivity Index
[12] = Selectivity index, ratio of IC50 for human HepG2 cells to MIC>99 for antimycobacterial activity against Mycobacterium kansasii 6509/96 after 21 days; type: toxicity; settings: read-out: Selectivity Index
[13] = Selectivity index, ratio of IC50 for human HepG2 cells to MIC>99 for antimycobacterial activity against XDR Mycobacterium tuberculosis Praha 131 after 14 days; type: toxicity; settings: read-out: Selectivity Index; method in brief: as §2
[14] = Selectivity index, ratio of IC50 for human HepG2 cells to MIC>99 for antimycobacterial activity against XDR Mycobacterium tuberculosis Praha 131 after 21 days; type: toxicity; settings: read-out: Selectivity Index; method in brief: as §2
[15] = Selectivity index, ratio of IC50 for human A431 cells to MIC>99 for antimycobacterial activity against Mycobacterium tuberculosis H37Rv CNCTC My 331/88 after 14 days; type: toxicity; settings: read-out: Selectivity Index
[16] = Selectivity index, ratio of IC50 for human A431 cells to MIC>99 for antimycobacterial activity against Mycobacterium tuberculosis H37Rv CNCTC My 331/88 after 21 days; type: toxicity; settings: read-out: Selectivity Index
[17] = Selectivity index, ratio of IC50 for human A431 cells to MIC>99 for antimycobacterial activity against Mycobacterium avium CNCTC My 330/88 after 14 days; type: toxicity; settings: read-out: Selectivity Index
[18] = Selectivity index, ratio of IC50 for human A431 cells to MIC>99 for antimycobacterial activity against Mycobacterium avium CNCTC My 330/88 after 21 days; type: toxicity; settings: read-out: Selectivity Index
[19] = Selectivity index, ratio of IC50 for human A431 cells to MIC>99 for antimycobacterial activity against Mycobacterium kansasii 6509/96 after 7 days; type: toxicity; settings: read-out: Selectivity Index
[20] = Selectivity index, ratio of IC50 for human A431 cells to MIC>99 for antimycobacterial activity against Mycobacterium kansasii 6509/96 after 21 days; type: toxicity; settings: read-out: Selectivity Index

Row | SMILES | Activity [1] | Activity [2] | selectivity ratio at 336 h [3] | selectivity ratio at 504 h [4] | selectivity ratio at 336 h [5] | selectivity ratio at 504 h [6] | selectivity ratio at 168 h [7] | selectivity ratio at 336 h [8] | selectivity ratio at 504 h [9] | selectivity ratio at 168 h [10] | selectivity ratio at 336 h [11] | selectivity ratio at 504 h [12] | selectivity ratio at 336 h [13] | selectivity ratio at 504 h [14] | selectivity ratio at 336 h [15] | selectivity ratio at 504 h [16] | selectivity ratio at 336 h [17] | selectivity ratio at 504 h [18] | selectivity ratio at 168 h [19] | selectivity ratio at 504 h [20]
1 | O=[N+]([O-])c1cc(-c2nnc(SCc3ccccc3)n2Cc2ccccc2)cc([N+](=O)[O-])c1 | Non-Toxic | Non-Toxic |  |  |  |  |  |  |  |  |  |  |  |  |  |  |  |  |  | 
2 | O=[N+]([O-])c1cc(-c2nnc(SCc3ccccc3)n2Cc2ccccc2)cc(C(F)(F)F)c1 |  |  | > 100 | > 100 | > 100 | > 100 | > 100 | > 100 | > 100 | > 100 | > 100 | > 100 | > 100 | > 100 | > 100 | > 100 | > 100 | > 100 | > 100 | > 100
